Laboratory results taken from ChEMBL document CHEMBL1156822, “Isosorbide-2-benzyl carbamate-5-salicylate, a peripheral anionic site binding subnanomolar selective butyrylcholinesterase inhibitor” (J Med Chem, 2010).

Experiments:
[1] = Selectivity for human BuChe over electric eel AChE type 6S
Cholinesterase [2] = target: T1, Cholinesterase (Homo sapiens, UniProt P06276); test: Inhibition of BuChE in human liver microsomes
[3] = target: Acetylcholinesterase (Electrophorus electricus) (UniProt O42275); test: Inhibition of electric eel AChE type 6S at 100 uM
In short: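 Electric eel AChE (type VI-S) in pH 8.0 phosphate buffer was preincubated for 30 min at 37 °C with test compound added from a 2 mmol MeCN stock. Ellman read-out followed, with final DTNB 0.3 mmol and acetylthiocholine 0.5 mmol.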

Cholinesterase [4] = target: T1, Cholinesterase; test: Inhibition of BuChE in human liver microsomes assessed as dissociation constant for Michaelis complex formation by enzyme kinetic study; settings: Microsome
[5] = Inhibition of human BuChE D70G mutant assessed as dissociation constant for Michaelis complex formation by enzyme kinetic study
In short: (§1)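 Wild-type human BuChE (lyophilised, dissolved in pH 8.0 phosphate buffer) or recombinant mutants. Final concentrations: enzyme 0.05 U mL^-1, DTNB 0.3 mmol, butyrylthiocholine 0.5 mmol. Inhibitor at various concentrations was mixed with enzyme at time 0. Aliquots taken at successive times were read at 412 nm over 30 s, in at least two wells each. k_obs came from a first-order fit, and K_c from a nonlinear fit of k_obs against inhibitor concentration.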

Homo sapiens [6] = species: Homo sapiens; test: Inhibition of human BuChE Y332A mutant assessed as dissociation constant for Michaelis complex formation by enzyme kinetic study; in short: as §1
Homo sapiens [7] = species: Homo sapiens; test: Inhibition of human BuChE D70G/Y332A mutant assessed as dissociation constant for Michaelis complex formation by enzyme kinetic study; in short: as §1
Plasma [8] = test: Metabolic stability in 33% human plasma assessed as compound hydrolysis after 1 hr by HPLC; format: ADME, cell-free
In short: (§2)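 The ester (1 × 10^-4 M) was incubated in human plasma solution (33-50%), mouse plasma (33%) or mouse liver homogenate. Remaining intact ester was measured by HPLC as a function of time over 1 h.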

Liver carboxylesterase 1 = target: T2, Liver carboxylesterase 1 (Homo sapiens, UniProt P23141); test: Inhibition of human CES1-mediated pNPA substrate turnover
T2 sequence (P23141 whole entry): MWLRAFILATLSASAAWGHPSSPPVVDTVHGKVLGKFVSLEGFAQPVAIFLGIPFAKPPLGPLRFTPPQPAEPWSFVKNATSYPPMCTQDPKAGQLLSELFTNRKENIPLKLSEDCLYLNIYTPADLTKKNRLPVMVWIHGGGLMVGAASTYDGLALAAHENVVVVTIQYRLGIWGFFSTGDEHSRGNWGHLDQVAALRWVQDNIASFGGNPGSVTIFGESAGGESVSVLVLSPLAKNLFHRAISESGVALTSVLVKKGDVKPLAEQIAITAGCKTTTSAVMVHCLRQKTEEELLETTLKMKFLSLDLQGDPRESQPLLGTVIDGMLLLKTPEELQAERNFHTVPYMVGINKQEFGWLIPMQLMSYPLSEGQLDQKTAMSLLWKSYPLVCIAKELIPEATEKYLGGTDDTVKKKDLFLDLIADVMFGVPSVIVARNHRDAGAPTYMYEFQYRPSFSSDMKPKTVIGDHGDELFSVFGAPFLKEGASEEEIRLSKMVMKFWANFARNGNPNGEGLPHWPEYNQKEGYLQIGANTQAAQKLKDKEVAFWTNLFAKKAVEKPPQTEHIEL
In short: (§3)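 Source: pooled human liver microsomes (CES1) or human intestinal microsomes (CES2). The microsomes were preincubated with inhibitor at 50 nM-200 μM in 50 mM Tris-HCl pH 7.4 for 30 min at 37 °C. Substrate was pNPA at 3 mM final. p-Nitrophenol release was read at 405 nm. Rates were corrected for spontaneous-hydrolysis blanks, with four independent measurements per concentration. IC50 came from nonlinear sigmoidal curve fit.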

[9] = target: Acetylcholinesterase (Homo sapiens) (UniProt P22303); test: Inhibition of human erythrocyte AChE at 100 uM
Liver = test: Metabolic stability in 33% mouse liver homogenate assessed as compound hydrolysis after 1 hr by HPLC; format: ADME, tissue-based; settings: tissue homogenate; in short: as §2
Plasma [10] = test: Metabolic stability in 33% mouse plasma assessed as compound hydrolysis after 1 hr by HPLC; format: ADME, cell-free; in short: as §2
Homo sapiens [11] = species: Homo sapiens; test: Selectivity for human BuChe over human CES2
Cocaine esterase = target: T3, Cocaine esterase (Homo sapiens, UniProt O00748); test: Inhibition of human CES2-mediated pNPA substrate turnover; in short: as §3
T3 sequence (O00748 whole entry): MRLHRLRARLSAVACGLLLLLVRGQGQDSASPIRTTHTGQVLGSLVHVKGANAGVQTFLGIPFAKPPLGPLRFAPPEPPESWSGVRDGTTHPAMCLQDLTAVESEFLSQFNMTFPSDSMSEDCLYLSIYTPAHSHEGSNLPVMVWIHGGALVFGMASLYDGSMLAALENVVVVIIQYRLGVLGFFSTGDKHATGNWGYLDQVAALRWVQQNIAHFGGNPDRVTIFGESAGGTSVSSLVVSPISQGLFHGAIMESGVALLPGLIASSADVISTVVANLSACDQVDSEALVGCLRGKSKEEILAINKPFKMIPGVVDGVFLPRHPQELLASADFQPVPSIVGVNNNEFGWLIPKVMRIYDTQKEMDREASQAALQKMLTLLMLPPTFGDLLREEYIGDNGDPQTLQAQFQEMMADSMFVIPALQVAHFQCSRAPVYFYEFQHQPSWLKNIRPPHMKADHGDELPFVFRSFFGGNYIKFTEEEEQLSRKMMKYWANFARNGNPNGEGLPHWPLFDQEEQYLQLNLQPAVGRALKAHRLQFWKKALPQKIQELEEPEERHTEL

T1 sequence (P06276 whole entry): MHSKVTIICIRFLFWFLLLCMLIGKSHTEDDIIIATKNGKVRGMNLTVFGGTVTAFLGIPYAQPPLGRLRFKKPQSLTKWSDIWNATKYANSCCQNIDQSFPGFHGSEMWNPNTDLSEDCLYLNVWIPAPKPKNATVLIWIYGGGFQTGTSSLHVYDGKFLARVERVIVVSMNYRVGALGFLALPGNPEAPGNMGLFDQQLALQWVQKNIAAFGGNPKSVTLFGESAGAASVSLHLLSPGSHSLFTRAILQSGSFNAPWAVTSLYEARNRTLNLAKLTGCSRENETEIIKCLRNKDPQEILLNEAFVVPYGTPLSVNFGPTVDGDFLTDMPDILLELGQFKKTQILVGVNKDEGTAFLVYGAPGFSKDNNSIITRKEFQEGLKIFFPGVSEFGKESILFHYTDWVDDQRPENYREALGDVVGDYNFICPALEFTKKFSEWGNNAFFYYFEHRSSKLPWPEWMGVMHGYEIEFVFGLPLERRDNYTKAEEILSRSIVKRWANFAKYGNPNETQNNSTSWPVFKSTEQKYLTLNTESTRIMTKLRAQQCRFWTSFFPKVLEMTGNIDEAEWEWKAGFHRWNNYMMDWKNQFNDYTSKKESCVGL
Sequence of Acetylcholinesterase (Electrophorus electricus) (O42275 24-633 limits assumed): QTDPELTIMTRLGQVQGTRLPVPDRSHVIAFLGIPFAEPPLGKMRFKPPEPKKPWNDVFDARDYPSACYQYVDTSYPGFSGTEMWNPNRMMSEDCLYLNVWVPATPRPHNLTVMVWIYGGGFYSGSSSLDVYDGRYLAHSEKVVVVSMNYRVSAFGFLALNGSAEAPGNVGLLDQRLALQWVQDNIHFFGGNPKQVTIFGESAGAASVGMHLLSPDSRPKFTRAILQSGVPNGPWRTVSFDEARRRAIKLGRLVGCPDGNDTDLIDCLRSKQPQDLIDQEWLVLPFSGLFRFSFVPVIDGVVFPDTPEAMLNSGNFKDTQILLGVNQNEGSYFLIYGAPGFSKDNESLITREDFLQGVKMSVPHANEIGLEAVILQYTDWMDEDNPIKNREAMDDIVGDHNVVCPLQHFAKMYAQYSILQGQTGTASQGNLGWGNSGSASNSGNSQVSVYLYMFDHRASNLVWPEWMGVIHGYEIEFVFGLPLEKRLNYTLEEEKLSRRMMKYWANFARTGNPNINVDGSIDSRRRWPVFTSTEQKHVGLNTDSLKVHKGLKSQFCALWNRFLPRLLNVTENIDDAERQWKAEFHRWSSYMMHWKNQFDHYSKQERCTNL
Sequence of Acetylcholinesterase (Homo sapiens) (P22303 whole entry): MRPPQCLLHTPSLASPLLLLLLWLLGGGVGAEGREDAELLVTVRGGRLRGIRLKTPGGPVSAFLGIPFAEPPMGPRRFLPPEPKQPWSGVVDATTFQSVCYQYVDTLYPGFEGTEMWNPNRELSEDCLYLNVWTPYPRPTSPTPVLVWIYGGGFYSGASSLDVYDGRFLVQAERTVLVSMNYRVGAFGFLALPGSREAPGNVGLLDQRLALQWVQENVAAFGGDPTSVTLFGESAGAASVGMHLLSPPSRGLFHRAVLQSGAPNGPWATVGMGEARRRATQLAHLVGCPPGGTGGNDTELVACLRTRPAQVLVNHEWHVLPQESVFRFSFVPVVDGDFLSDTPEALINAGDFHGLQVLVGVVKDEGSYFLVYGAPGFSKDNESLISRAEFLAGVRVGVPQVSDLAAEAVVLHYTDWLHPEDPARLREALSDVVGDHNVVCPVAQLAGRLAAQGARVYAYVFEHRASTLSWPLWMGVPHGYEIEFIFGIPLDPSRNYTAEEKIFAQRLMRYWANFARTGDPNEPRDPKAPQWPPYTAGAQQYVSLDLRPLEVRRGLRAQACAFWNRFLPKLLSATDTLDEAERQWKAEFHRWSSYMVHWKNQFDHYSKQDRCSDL

Structure (SMILES) | Ratio [1] | IC50 (Cholinesterase [2]) | inhibition [3] | Activity (Cholinesterase [4]) | further results
O=C(NCc1ccccc1)O[C@H]1CO[C@H]2[C@@H]1OC[C@H]2OC(=O)c1ccc([N+](=O)[O-])cc1 | > 854 | 117 nM | 27% | – | –
Nc1ccc(C(=O)O[C@@H]2CO[C@H]3[C@@H]2OC[C@@H]3OC(=O)NCc2ccccc2)cc1 | 336 | 297 nM | 33% | – | –
CCN(CC)C(=O)O[C@H]1CO[C@H]2[C@@H]1OC[C@H]2OC(=O)c1ccccc1O | > 38 | 2610 nM | 0% | – | –
O=C(O[C@@H]1CO[C@H]2[C@@H]1OC[C@@H]2OC(=O)N1CCOCC1)c1ccccc1O | > 95 | 1060 nM | 12% | – | –
CN(C)C(=O)O[C@H]1CO[C@H]2[C@@H]1OC[C@H]2OC(=O)c1ccccc1O | > 15600 | 6.4 nM | 0% | – | –
O=C(NCc1ccccc1)O[C@H]1CO[C@H]2[C@@H]1OC[C@H]2OC(=O)c1ccccc1[N+](=O)[O-] | > 5560 | 18 nM | 0% | – | –
Cc1ccccc1C(=O)O[C@@H]1CO[C@H]2[C@@H]1OC[C@@H]2OC(=O)NCc1ccccc1 | > 83300 | 1.2 nM | 26% | 0.248 µM | –
O=C(NCc1ccccc1)O[C@H]1CO[C@H]2[C@@H]1OC[C@H]2OC(=O)c1ccc(O)cc1 | > 309 | 323 nM | 0% | – | –
Nc1ccccc1C(=O)O[C@@H]1CO[C@H]2[C@@H]1OC[C@@H]2OC(=O)NCc1ccccc1 | > 3700 | 27 nM | 0% | – | –
O=C(NCc1ccccc1)O[C@H]1CO[C@H]2[C@@H]1OC[C@H]2OC(=O)c1cccnc1 | – | – | – | 1.9 µM | –
O=C(NCc1ccccc1)O[C@H]1CO[C@H]2[C@@H]1OC[C@H]2OC(=O)c1ccc(-c2ccccc2)cc1 | – | – | – | 0.4 µM | –
O=C(NCc1ccccc1)O[C@H]1CO[C@H]2[C@@H]1OC[C@H]2OC(=O)c1cccc(O)c1 | > 6250 | 16 nM | 0% | – | –
O=Nc1ccccc1C(=O)O[C@@H]1CO[C@H]2[C@@H]1OC[C@@H]2OC(=O)NCc1ccccc1 | > 2560 | 39 nM | 0% | – | –
O=C(NCc1ccccc1)O[C@H]1CO[C@H]2[C@@H]1OC[C@H]2O | – | – | – | 18.7 µM | –
CCCCNC(=O)O[C@H]1CO[C@H]2[C@@H]1OC[C@H]2OC(=O)c1ccccc1 | – | 72 nM | – | 2.57 µM | Activity [5]: 2.7 µM; Activity (Homo sapiens [6]): 1.3 µM; Activity (Homo sapiens [7]): 5.3 µM
CCNC(=O)O[C@H]1CO[C@H]2[C@@H]1OC[C@H]2OC(=O)c1ccccc1O | > 10400 | 9.6 nM | 16% | 0.075 µM | Activity [5]: 0.32 µM; Activity (Homo sapiens [6]): 0.42 µM; Activity (Homo sapiens [7]): 2.26 µM
O=C(NCc1ccccc1)O[C@H]1CO[C@H]2[C@@H]1OC[C@H]2OC(=O)c1ccccc1O | > 660000 | 0.15 nM | 47% | 0.01 µM | Activity [5]: 0.067 µM; Activity (Homo sapiens [6]): 0.05 µM; Stability (Plasma [8]): Stable; Activity (Homo sapiens [7]): 0.445 µM; Activity (Liver carboxylesterase 1): Not Active; inhibition [9]: 52%; Stability (Liver): Stable; Stability (Plasma [10]): Stable; Ratio IC50 (Homo sapiens [11]): 22800; IC50 (Cocaine esterase): 3420 nM
Nc1cccc(C(=O)O[C@@H]2CO[C@H]3[C@@H]2OC[C@@H]3OC(=O)NCc2ccccc2)c1 | > 1170 | 86 nM | 0% | – | –
O=C(NCc1ccccc1)O[C@H]1CO[C@H]2[C@@H]1OC[C@H]2OC(=O)c1ccccc1 | – | – | – | – | Activity [5]: 2.4 µM; Activity (Homo sapiens [6]): 1.5 µM; Activity (Homo sapiens [7]): 6.4 µM
O=C(NCc1ccccc1)O[C@H]1CO[C@H]2[C@@H]1OC[C@H]2OC(=O)c1cccc([N+](=O)[O-])c1 | > 3120 | 32 nM | 0% | – | –
